Results pooled from the literature.
Compare with care: the assays were run in different laboratories.
Target: Tyrosine-protein kinase Yes (YES1, Homo sapiens, UniProt P07947)

SMILES	effect on	action	technique	concentration	measurement	result
Cc1ccc(NC(=O)c2ccnc(C(F)(F)F)c2)cc1-c1cc(OCCO)nc(N2CCOCC2)c1	binding	–	competition with immobilised ligand	1 µM	remaining binding	87%
COc1ccc2oc(-c3ccc4nc(N)oc4c3)c/c(=N\c3ccccc3NC(=O)CCN)c2c1	binding	–	–	1 µM	remaining binding	101%
Cc1cc(O)c(-c2ccc([C@@H](C)CN(C)C)cc2)c2c1[nH]c(=O)c1sccc12	enzyme activity	inhibitor	–	0.1 µM	inhibition	10.3%
C1=C/COCc2cc(ccc2OCCN2CCCC2)Nc2nccc(n2)-c2cccc(c2)COC/1	binding	–	–	0.1 µM	remaining binding	71%
CO[C@@H]1[C@H](N(C)C(=O)c2ccccc2)C[C@H]2O[C@]1(C)n1c3ccccc3c3c4c(c5c6ccccc6n2c5c31)C(=O)NC4	enzyme activity	inhibitor	–	1 µM	inhibition	39%
CCCCC(=O)Nc1ccc(-c2ccc3ncn(CCC)c(=O)c3c2)cn1	binding	–	competition with immobilised ligand	0.5 µM	remaining binding	100%
C=CC(=O)N1CCC[C@@H](n2nc(-c3ccc(Oc4ccccc4)cc3)c3c(N)ncnc32)C1	enzyme activity	inhibitor	–	1 µM	inhibition	97%
CN1CCN(C(=O)c2ccc(NC(=O)Nc3ccc(N(C)c4ccnc(Nc5ccc(CS(C)(=O)=O)cc5)n4)cc3)cc2)CC1	binding	–	competition with immobilised ligand	1 µM	remaining binding	96%
